According to ChEMBL document CHEMBL3120104, “Discovery of the first C-nucleoside HCV polymerase inhibitor (GS-6620) with demonstrated antiviral response in HCV infected patients” (J Med Chem, 2014):
In brackets after ≈: the same amount, converted by molar mass.

system: not listed separately; experiment: Oral bioavailability in golden syrian hamster at 5 mg/kg; format: ADME, organism-based, Mesocricetus auratus; settings: in vivo

Point of comparison: `CCOC(=O)[C@H](C)NP(=O)(OC[C@H]1O[C@@](C#N)(c2ccc3c(N)ncnn23)[C@](C)(O)[C@@H]1O)Oc1ccccc1` (stereo partly drawn), bioavailability 2.5%. Against it:
- C[C@H](NP(=O)(OC[C@H]1O[C@@](C#N)(c2ccc3c(N)ncnn23)[C@](C)(O)[C@@H]1O)Oc1ccccc1)C(=O)OC1CCCC1 (stereo partly drawn) — higher, 6%
- COC(=O)[C@H](C)NP(=O)(OC[C@H]1O[C@@](C#N)(c2ccc3c(N)ncnn23)[C@](C)(O)[C@@H]1O)Oc1ccccc1 (stereo partly drawn) — lower, 0.9%

system: Syrian golden hamster; experiment: Cmax in golden syrian hamster assessed as liver triphosphate level at 5 mg/kg, po by LC/MS/MS analysis; format: ADME, organism-based, Mesocricetus auratus; parameters: dose 5 mg/kg, route oral; settings: in vivo
In short: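 Groups of 12 Golden Syrian hamsters were dosed orally at 5 mg-equiv/kg. Vehicle was EtOH/PEG400/water buffered with 50 mM pH 4 citrate at 2.5 mg-equiv/mL. Liver was homogenized in four volumes of ice-cold 0.1% KOH/67 mM EDTA in 70% MeOH containing 0.25 μM Cl-ATP, then centrifuged, dried and reconstituted in 1 mM ammonium phosphate pH 7.0. Triphosphate was measured by LC/MS/MS, with endogenous ATP checked for sample stability.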

Point of comparison: `COC(=O)[C@H](C)NP(=O)(OC[C@H]1O[C@@](C#N)(c2ccc3c(N)ncnn23)[C@](C)(O)[C@@H]1O)Oc1ccccc1` (stereo partly drawn), Cmax 290 nM. Against it:
- C[C@H](NP(=O)(OC[C@H]1O[C@@](C#N)(c2ccc3c(N)ncnn23)[C@](C)(O)[C@@H]1O)Oc1ccccc1)C(=O)OC1CCCC1 (stereo partly drawn) — 2.9-fold higher, 840 nM
- CCOC(=O)[C@H](C)NP(=O)(OC[C@H]1O[C@@](C#N)(c2ccc3c(N)ncnn23)[C@](C)(O)[C@@H]1O)Oc1ccccc1 (stereo partly drawn) — 2-fold higher, 570 nM

system: Syrian golden hamster; experiment: Cmax in golden syrian hamster assessed as liver triphosphate level at 1 mg/kg, iv by LC/MS/MS analysis; format: ADME, organism-based, Mesocricetus auratus; parameters: dose 1 mg/kg, route intravenous; settings: in vivo
In short: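 Golden Syrian hamsters in groups of 12, dosed iv at 1 mg-equiv/kg in EtOH/PEG400/water adjusted to pH 4 with HCl (0.5 mg-equiv/mL). Liver homogenised in ice-cold 70% MeOH with 0.1% KOH, 67 mM EDTA and 0.25 μM Cl-ATP internal standard, then centrifuged, dried and reconstituted. Triphosphate measured by LC/MS/MS; endogenous ATP checked for sample stability.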

Point of comparison: `COC(=O)[C@H](C)NP(=O)(OC[C@H]1O[C@@](C#N)(c2ccc3c(N)ncnn23)[C@](C)(O)[C@@H]1O)Oc1ccccc1` (stereo partly drawn), Cmax 6.35 µM. Against it:
- C[C@H](NP(=O)(OC[C@H]1O[C@@](C#N)(c2ccc3c(N)ncnn23)[C@](C)(O)[C@@H]1O)Oc1ccccc1)C(=O)OC1CCCC1 (stereo partly drawn) — 2.3-fold lower, 2.8 µM
- CCOC(=O)[C@H](C)NP(=O)(OC[C@H]1O[C@@](C#N)(c2ccc3c(N)ncnn23)[C@](C)(O)[C@@H]1O)Oc1ccccc1 (stereo partly drawn) — within 1.5-fold, 4.48 µM

system: Hepatocyte; experiment: Prodrug coversion in human hepatocytes assessed as triphosphate formation assesed per million cells at 10 uM incubated for 1 hr followed by compound washout by liquid chromatography coupled with mass spectrometry; format: ADME, cell-based; parameters: dose 10 uM; settings: not given
In short: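 Confluent primary human hepatocytes (0.88 × 10⁶ cells/well, Williams E medium) were exposed to 10 μM compound for 1 h, then to drug-free medium for 23 h. Cells were collected during and after exposure and extracted. Triphosphate was quantified by LC/MS/MS and expressed per million cells.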

For `C[C@H](NP(=O)(OC[C@H]1O[C@@](C#N)(c2ccc3c(N)ncnn23)[C@](C)(O)[C@@H]1O)Oc1ccccc1)C(=O)OC1CCCC1` (stereo partly drawn), the Drug metabolism was “Active”.

system: not listed separately; experiment: Metabolic stability in human liver S9 fraction assessed as extraction at 2 uM after 90 mins by LC/MS/MS analysis; format: ADME, subcellular; settings: read-out: Stability
In short: (§1)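 Compound at 2 μM was incubated with human intestinal or hepatic S9 fraction plus NADPH and UDPGA for 90 min at 37 °C. Time-point samples were quenched in aqueous acetonitrile/methanol with internal standard and analysed by LC/MS/MS. Half-life came from an exponential first-order fit, and hepatic extraction was predicted from half-life using the well-stirred model.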

Point of comparison: `C[C@H](NP(=O)(OC[C@H]1O[C@@](C#N)(c2ccc3c(N)ncnn23)[C@](C)(O)[C@@H]1O)Oc1ccccc1)C(=O)OC1CCCC1` (stereo partly drawn), hepatic extraction ratio at 1.5 h, 2 µM 0.95. Against it:
- CCOC(=O)[C@H](C)NP(=O)(OC[C@H]1O[C@@](C#N)(c2ccc3c(N)ncnn23)[C@](C)(O)[C@@H]1O)Oc1ccccc1 (stereo partly drawn) — lower, 0.89
- COC(=O)[C@H](C)NP(=O)(OC[C@H]1O[C@@](C#N)(c2ccc3c(N)ncnn23)[C@](C)(O)[C@@H]1O)Oc1ccccc1 (stereo partly drawn) — lower, 0.9

system: not listed separately; experiment: Half life in human intestinal S9 fraction at 2 uM by LC/MS/MS analysis; format: ADME, Intestine; settings: not given; in short: as §1

Point of comparison: `COC(=O)[C@H](C)NP(=O)(OC[C@H]1O[C@@](C#N)(c2ccc3c(N)ncnn23)[C@](C)(O)[C@@H]1O)Oc1ccccc1` (stereo partly drawn), half-life at 2 µM 190 min. Against it:
- C[C@H](NP(=O)(OC[C@H]1O[C@@](C#N)(c2ccc3c(N)ncnn23)[C@](C)(O)[C@@H]1O)Oc1ccccc1)C(=O)OC1CCCC1 (stereo partly drawn) — 6.3-fold lower, 30 min
- CCOC(=O)[C@H](C)NP(=O)(OC[C@H]1O[C@@](C#N)(c2ccc3c(N)ncnn23)[C@](C)(O)[C@@H]1O)Oc1ccccc1 (stereo partly drawn) — 2.8-fold lower, 69 min

system: not listed separately; experiment: Permeability across basolateral to apical side in human Caco2 cells at 10 uM after 1 to 2 hrs by LC/MS/MS analysis; format: ADME, cell-based; settings: Caco-2, read-out: permeability
In short: (§2)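 Caco-2 monolayers were grown at least 21 days, and membrane integrity was checked by TEER after buffer equilibration. Test compound was dosed at 10 μM on the apical or basolateral side, in duplicate wells. Receiver samples at 1 and 2 h were precipitated with acetonitrile plus internal standard and run by LC/MS/MS.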

Point of comparison: `C[C@H](NP(=O)(OC[C@H]1O[C@@](C#N)(c2ccc3c(N)ncnn23)[C@](C)(O)[C@@H]1O)Oc1ccccc1)C(=O)OC1CCCC1` (stereo partly drawn), Papp B→A at 10 µM 5.86 ×10⁻⁶ cm/s. Against it:
- CCOC(=O)[C@H](C)NP(=O)(OC[C@H]1O[C@@](C#N)(c2ccc3c(N)ncnn23)[C@](C)(O)[C@@H]1O)Oc1ccccc1 (stereo partly drawn) — 2-fold lower, 2.98 ×10⁻⁶ cm/s
- COC(=O)[C@H](C)NP(=O)(OC[C@H]1O[C@@](C#N)(c2ccc3c(N)ncnn23)[C@](C)(O)[C@@H]1O)Oc1ccccc1 (stereo partly drawn) — within 1.5-fold, 4.64 ×10⁻⁶ cm/s

system: not listed separately; experiment: Permeability across apical to basolateral side in human Caco2 cells at 10 uM after 1 to 2 hrs by LC/MS/MS analysis; format: ADME, cell-based; settings: Caco-2, read-out: permeability; in short: as §2

Point of comparison: `COC(=O)[C@H](C)NP(=O)(OC[C@H]1O[C@@](C#N)(c2ccc3c(N)ncnn23)[C@](C)(O)[C@@H]1O)Oc1ccccc1` (stereo partly drawn), Papp A→B at 10 µM 0.41 ×10⁻⁶ cm/s. Against it:
- C[C@H](NP(=O)(OC[C@H]1O[C@@](C#N)(c2ccc3c(N)ncnn23)[C@](C)(O)[C@@H]1O)Oc1ccccc1)C(=O)OC1CCCC1 (stereo partly drawn) — within 1.5-fold, 0.37 ×10⁻⁶ cm/s
- CCOC(=O)[C@H](C)NP(=O)(OC[C@H]1O[C@@](C#N)(c2ccc3c(N)ncnn23)[C@](C)(O)[C@@H]1O)Oc1ccccc1 (stereo partly drawn) — 2.4-fold lower, 0.17 ×10⁻⁶ cm/s

system: not listed separately; experiment: Aqueous solubility of the compound in phosphate buffer at pH 7 by reverse-phase UPLC-UV method; format: physicochemical; settings: not given
In short: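 Excess solid was suspended in pH 7 phosphate buffer at ambient temperature, sonicated, then stirred for at least 2 h. After centrifugation, the supernatant was quantified by reverse-phase UPLC-UV.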

Point of comparison: `C[C@H](NP(=O)(OC[C@H]1O[C@@](C#N)(c2ccc3c(N)ncnn23)[C@](C)(O)[C@@H]1O)Oc1ccccc1)C(=O)OC1CCCC1` (stereo partly drawn), solubility 10 µg/mL (≈ 16.7 µM). Against it:
- CCOC(=O)[C@H](C)NP(=O)(OC[C@H]1O[C@@](C#N)(c2ccc3c(N)ncnn23)[C@](C)(O)[C@@H]1O)Oc1ccccc1 (stereo partly drawn) — 11-fold higher, 108 µg/mL (≈ 193 µM)

system: not listed separately; experiment: Lipophilicity, log D of the compound by HPLC/UV method; format: physicochemical; settings: not given
In short: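 A 10 mM DMSO stock was diluted 1:100 into 1:1 acetonitrile/water, shaken 30 min, and analysed by HPLC/UV on a C18 column with 20 mM ammonium acetate/acetonitrile mobile phase.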

Point of comparison: `CCOC(=O)[C@H](C)NP(=O)(OC[C@H]1O[C@@](C#N)(c2ccc3c(N)ncnn23)[C@](C)(O)[C@@H]1O)Oc1ccccc1` (stereo partly drawn), logD 1.6. Against it:
- C[C@H](NP(=O)(OC[C@H]1O[C@@](C#N)(c2ccc3c(N)ncnn23)[C@](C)(O)[C@@H]1O)Oc1ccccc1)C(=O)OC1CCCC1 (stereo partly drawn) — higher, 2.2
- COC(=O)[C@H](C)NP(=O)(OC[C@H]1O[C@@](C#N)(c2ccc3c(N)ncnn23)[C@](C)(O)[C@@H]1O)Oc1ccccc1 (stereo partly drawn) — lower, 1.3

system: not listed separately; experiment: Cytotoxicity against human HuH7 cells after 3 days by fluorescence assay; format: cell-based; settings: Huh-7 cells
In short: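 Huh-7 HCV replicon cells were seeded at 2000 cells/well in medium without Geneticin. Compounds were added as ten-point 1:3 DMSO dilutions in quadruplicate (final DMSO 0.44%), with […] as the 100% cytotoxicity control. After 3 days at 37 °C, cells were washed and given 400 nM calcein AM for 30 min at RT, and fluorescence read at ex 490/em 520 nm. Signal was normalized to DMSO and puromycin wells, and CC50 taken from a four-parameter Hill fit.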

`C[C@H](NP(=O)(OC[C@H]1O[C@@](C#N)(c2ccc3c(N)ncnn23)[C@](C)(O)[C@@H]1O)Oc1ccccc1)C(=O)OC1CCCC1` (stereo partly drawn) and `COC(=O)[C@H](C)NP(=O)(OC[C@H]1O[C@@](C#N)(c2ccc3c(N)ncnn23)[C@](C)(O)[C@@H]1O)Oc1ccccc1` (stereo partly drawn) cannot be ordered by CC50 at 72 h: over 89 µM for the first, over 89 µM for the second.

`CCOC(=O)[C@H](C)NP(=O)(OC[C@H]1O[C@@](C#N)(c2ccc3c(N)ncnn23)[C@](C)(O)[C@@H]1O)Oc1ccccc1` (stereo partly drawn) showed a CC50 at 72 h of over 89 µM.

system: Hepatitis C virus; experiment: Antiviral activity against HCV genotype 1b infected in human HuH7 cells assessed as inhibition of viral replication after 3 days by luminescence assay; format: functional, organism-based, Hepacivirus hominis; settings: Huh-7, 72 h
In short: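 Multiplex replicon assay carrying a renilla luciferase reporter, with stable GT1b, 1a and 2a replicons and chimeric 2b, 3a, 4a, 5a and 6a replicons. 2000 replicon cells/well in medium without Geneticin. Ten-step 1:3 serial dilutions, four replicates, 0.44% DMSO final. Incubated 3 days at 37 °C, 5% CO₂. Luminescence normalised to DMSO wells and to protease-inhibitor (ITMN-191) wells. EC50 from a four-parameter Hill fit.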

Point of comparison: `COC(=O)[C@H](C)NP(=O)(OC[C@H]1O[C@@](C#N)(c2ccc3c(N)ncnn23)[C@](C)(O)[C@@H]1O)Oc1ccccc1` (stereo partly drawn), EC50 1370 nM. Against it:
- C[C@H](NP(=O)(OC[C@H]1O[C@@](C#N)(c2ccc3c(N)ncnn23)[C@](C)(O)[C@@H]1O)Oc1ccccc1)C(=O)OC1CCCC1 (stereo partly drawn) — 3-fold lower, 450 nM
- CCOC(=O)[C@H](C)NP(=O)(OC[C@H]1O[C@@](C#N)(c2ccc3c(N)ncnn23)[C@](C)(O)[C@@H]1O)Oc1ccccc1 (stereo partly drawn) — within 1.5-fold, 1450 nM
